S100A4 inh HTS: S100A4-myosin IIA interaction inhibition. S100A4/TAMRA-MyoIIA peptide fluorescence polarization. inhibition, % at 10.7 µM. actives 0.14% (n = 360,000);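 active = mean inhibition of at least 70% across replicates, with every replicate also reaching that level; inconclusive = mean inhibition reaches 70% but some replicates fall short; inactive = mean inhibition below 70%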
Target sequence (P26447 whole entry, looked up): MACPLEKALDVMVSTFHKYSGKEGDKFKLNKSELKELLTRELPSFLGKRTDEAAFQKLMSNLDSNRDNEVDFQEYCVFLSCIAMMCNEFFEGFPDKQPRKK
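Material: S100A4 monomer (human). Medium: Calcium-containing HEPES buffer, pH 7.2. Probe or stimulus: labelled myosin peptide probe, 5 nM. Compound dosing: one concentration per compound. Timing: polarization read 5 min after assay mix addition, stable 5–60 min. Benchmarks: DMSO as neutral control, TFP as positive control.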
CDK5 inh: CDK5/p35 (human) kinase inhibition; Recombinant CDK5/p35, ADP-Glo luminescence, 60 min; Q00535+Q15078; actives 0.01% (n = 330,000); inhibition, % at 10 µM;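 active = highest replicate inhibition of at least 50% and at least 75% of replicates reaching 50%; inconclusive = only one of the two criteria met; inactive = both criteria failed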;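 also: plate controls were DMSO neutral control for no effect and GW8510 at 10 µM for full effect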
dFosB act: mouse delta FosB homodimer activation; purified delta FosB, TAMRA-CDK5 oligo fluorescence polarization; percent of positive-control signal above neutral wells; activation, % at 25 µM; actives 0.99% (n = 340,000); AID 493131;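 active = mean activation above about 17%, with every replicate also reaching it, limit read from the data, passing the limit was not always enough; inconclusive = only one of the two conditions met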
Target sequence (P13346 whole entry, looked up): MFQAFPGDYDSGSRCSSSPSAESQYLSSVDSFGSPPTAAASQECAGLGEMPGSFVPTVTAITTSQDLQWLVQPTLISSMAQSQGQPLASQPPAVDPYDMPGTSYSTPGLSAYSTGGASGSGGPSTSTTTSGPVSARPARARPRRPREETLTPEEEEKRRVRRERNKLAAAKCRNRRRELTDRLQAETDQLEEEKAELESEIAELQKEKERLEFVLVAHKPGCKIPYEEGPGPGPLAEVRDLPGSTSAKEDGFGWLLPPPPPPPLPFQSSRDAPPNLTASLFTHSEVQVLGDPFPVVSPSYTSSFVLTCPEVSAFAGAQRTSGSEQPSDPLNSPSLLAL
CAL PDZ FP-1: human CAL PDZ-peptide interaction inhibition; actives 0.02% (n = 330,000); Q9HD26; inhibition, % at 20 µM; AID 504414; purified CAL PDZ, TMR-peptide fluorescence polarization, 1 h;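 active = highest replicate inhibition of at least 40%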;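 also: plate controls were DMSO neutral control wells for no effect and unlabeled competitor peptide control wells for full effect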
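Test system: tagged CAL PDZ domain / Buffer or medium: sodium phosphate/NaCl buffer pH 7.4 with TCEP, IgG, Thesit / Reagent: TMR-labelled reporter peptide T*-PRC34 bound in PDZ groove / Compound dosing: single point, 20 µM / Schedule: 1 h incubation at room temperature before polarization reading / Technique: fluorescence polarization (mP) / Benchmarks: unlabelled peptide, DMSO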
CAL PDZ FP-2: inhibitors of human CAL PDZ peptide binding; purified CAL PDZ, TMR-peptide fluorescence polarization, 1 h; actives 0.92% (n = 300,000); inhibition, % at 24.9 µM;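 active = mean inhibition of at least 30% with at least half of replicates also reaching 30%; inconclusive = no clear call, values can overlap the other calls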;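 also: 0% = DMSO neutral control and 100% = excess unlabeled competitor peptide PRC23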
Statin myotox sup: suppression of simvastatin myotoxicity. AID 602340. actives 0.78% (n = 330,000). C2C12 myotubes + simvastatin, ATP luminescence, 48 h; scaled: DMSO 0, geranylgeraniol control 100. rescue of ATP level, % at 7.49 µM;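 active = mean ATP rescue above about 67%, or every replicate alone reaching that limit, limit read from the data, passing the limit was not always enough; inconclusive = no clear call, values can overlap the other calls; inactive = mean under the limit and some replicate under it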;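 also: myotubes were challenged with 10 µM simvastatin during compound exposure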
Active calls of the source: *; ? = inconclusive; / = not tested or not shown; + = active, no number. This is a sample that favours compounds with a hit; in the whole collection about 2% have one here.

SMILES	S100A4 inh HTS	CDK5 inh	dFosB act	CAL PDZ FP-1	CAL PDZ FP-2	Statin myotox sup
COc1ccc(NC(=O)CCCn2c(=O)c3sccc3n(Cc3cccc(C)c3)c2=O)cc1	3	1	-7	-1	/	/
Oc1ccccc1Nc1nc(NCc2ccccc2)c2ccccc2n1	5	-2	84*	-4	-2	/
COc1cccc(NC(=O)c2c(F)cccc2F)c1	1	1	-7	-2	1	-15
N#Cc1ccc(-c2ccc([C@@H]3[C@H](CO)N4C(=O)CN(C(=O)Cc5ccccc5)C[C@@H]34)cc2)cc1	-3	/	/	/	/	/
CCn1c(SCC(=O)NCc2ccco2)nnc1-c1cccs1	/	1	-7	-2	-2	/
Cc1ccc(NC(=O)c2ccc(CNS(=O)(=O)c3cccc(C(F)(F)F)c3)cc2)cc1	/	-1	-12	0	1	12
CC1=CC2=C(OC1N(C)C)c1cccc3cccc(c13)C2=O (stereo unspecified)	/	-3	-13	/	39*	7
O=C(C[C@H]1C[C@@H]2c3cc(NC(=O)C4CCOCC4)ccc3O[C@@H]2[C@H](CO)O1)NCCN1CCCCC1	115*	/	/	/	/	-1
O=C(C[C@@H]1CC[C@H]2[C@@H](COC[C@@H](O)CN2CC2CCCCC2)O1)NCc1ccc(F)cc1	116*	/	/	/	/	11
Cc1cccc(NC(=O)c2ccc(OC3CSC3)cc2)c1	/	0	-8	0	-4	105*
Cc1ccc(S(=O)(=O)Nc2ccc3c(c2)CC(=O)N([C@H](C)CO)C[C@H](C)[C@H](CN(C)S(=O)(=O)c2ccc(C)cc2)O3)cc1	5	/	/	/	/	?
Cc1ccc(-c2nnn(CC(=O)N(CCO)C(C(=O)NC3CCCCC3)c3ccncc3)n2)o1 (stereo unspecified)	0	0	-2	-2	1	/
CCC1(C)Cc2c(sc3nc(NN)n(C)c(=O)c23)CO1 (stereo unspecified)	/	0	-6	1	0	144*
CCOC(=O)C1=C(C)OC(N)=C(C#N)C1c1cc(SCC)oc1C (stereo unspecified)	-10	0	-13	-1	3	18
O=C(COC(=O)c1ccccc1)NCC1CCCO1 (stereo unspecified)	2	13	2	1	3	1
O=C(NCN1C(=O)C2C3C=CC(C3)C2C1=O)Nc1cccnc1 (stereo unspecified)	/	0	-6	-1	3	8
CCOC(=O)c1[nH]c(C)c(C(=O)c2ccc(C)cc2)c1C	/	1	-3	-2	/	-88
O=C(Nc1ccccn1)Nc1ccccc1[N+](=O)[O-]	1	2	-4	/	+	19
NC(=O)c1cc(Cc2ccccc2)sc1NC(=O)c1ccco1	-1	0	75*	-3	-3	10
COc1ccc(C2NC(=S)NC(C)=C2C(=O)Nc2ccccn2)cc1OC (stereo unspecified)	/	-2	-6	0	-1	/
COc1cc(/C=C/c2nnc3c4ccccc4ncn23)cc(OC)c1OC	-1	2	27*	-6	-7	/
N#Cc1ccsc1NC(=O)COC(=O)c1ccc(NC(N)=O)cc1	-1	1	-11	-1	-3	12
Cc1ccc(SCCNC(=S)Nc2cc(C)cc(C)c2)cc1	/	0	-2	0	-21	117*
Cc1ccc(/C=C2/SC(=O)N(CC(=O)N3CCOCC3)C2=O)s1	106*	-1	-2	-3	-1	-6
CCC(=O)N1CN(S(=O)(=O)c2ccc(C)cc2)CC1C (stereo unspecified)	/	-1	-5	0	42*	9
SMILES	S100A4 inh HTS	CDK5 inh	dFosB act	CAL PDZ FP-1	CAL PDZ FP-2	Statin myotox sup
CN(C)CCN(C(=O)c1cccs1)c1nc2cc3c(cc2s1)OCCO3	-2	-2	15	0	41*	-4
O=C(C[C@@H]1C[C@H]2c3cc(NS(=O)(=O)c4ccccc4)ccc3O[C@H]2[C@@H](CO)O1)N1CCOCC1	111*	/	/	/	/	-5
C[C@@H]1CN([C@H](C)CO)C(=O)Cc2cc(NC(=O)Cc3cn(C)c4ccccc34)ccc2O[C@H]1CN(C)Cc1ccc(-c2ccccc2)cc1	34	/	/	/	/	93*
O=C(NC(=S)NCCN1CCOCC1)c1ccc(Cl)cc1Cl	/	0	-2	-2	4	89*
CCOc1ccc(NC(=O)CCNC(=O)c2ccco2)cc1	1	1	-5	1	57*	-1
CN(C)CCCNc1nc(-c2ccccc2)nc2ccccc12	-2	0	-20	-1	0	0
Cc1cccn2cc(CNc3ccccc3)nc12	/	1	-5	-1	-2	109*
CCC(=O)N(C)C[C@@H]1Oc2ncc(-c3ccc(C)cc3)cc2C(=O)N([C@@H](C)CO)C[C@@H]1C	1	/	/	/	/	29
CCN1/C(=C/c2ccc3cc(C)ccc3[n+]2CC)Sc2cc(C)ccc21	-35	-1	-37	-1	-1	-55
CC(=O)Nc1ccc2nc(NC(=O)COc3ccc([N+](=O)[O-])cc3)sc2c1	0	0	4	0	/	/
CN(C)C(CNC(=O)c1cccc(S(=O)(=O)Nc2ccccc2Cl)c1)c1ccco1 (stereo unspecified)	2	2	-9	0	32*	-11
CCN(c1ccccc1)S(=O)(=O)c1ccc(C(=O)N2CCN(c3ccccc3)CC2)cc1	-1	0	-8	0	85*	-2
COc1ccc(CCC(=O)NNC(=O)c2ccccn2)cc1OC	-4	0	3	-3	98*	4
O=C(NCC(c1ccco1)N1CCCC1)c1ccc(Cl)cc1 (stereo unspecified)	/	-1	0	-2	5	92*
CN(CC(=O)Nc1ccccc1C(=O)NC1CC1)Cc1ccc(Cl)s1	0	-1	-5	1	0	8
CCC(C)[C@H](NC(=O)c1cc2cc(Cl)ccc2n1C)C(=O)N1CCC[C@H]1C(=O)O (stereo partly specified)	1	0	2	1	2	11

Compound activity deposited in PubChem BioAssay by Broad Institute.
